Data set [1] is classed as in vitro ADME, human. Conditions: whole blood. The method in brief:
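Validation arm: fresh whole blood in EDTA or BD P100 tubes, equilibrated 30 min at 4 °C. Spiked with four peptides not used in training, 10 nM each (final). Aliquots taken at 0–7.5 h and centrifuged 1800g for 10 min. Plasma deproteinised with acidified acetonitrile, then quantified by UPLC–MS/MS MRM. Decay constant taken from the ln-linear slope. T50/T90 derived assuming first-order kinetics, SEM by error propagation.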

The format of data set [2] is in vitro ADME, human. Conditions: for original content still present / detected in plasma: after 1 month of storage at −80 °C, P100 plasma; for T90 in days (±SEM) in P100 plasma: 50 nM, T90 extrapolated. The method in brief: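 Cell-free plasma from BD P100 tubes spiked with the training peptide mix, 50 nM each (final). Aliquots stored at 4, −35 or −80 °C for up to 1 month. Sampled before storage and at 1, 7 and 30 days. Each 50 µL sample was acidified-acetonitrile precipitated, sonicated, boiled and centrifuged, then run by UPLC–MS/MS. Content normalised to baseline. T90 extrapolated from first-order decay fits.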

The format of data set [3] is in vitro ADME, human. Conditions: time frame of 7.5 h, at both 4 and 21 °C, all tubes. The method, boiled down: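 Fresh donor whole blood, in EDTA, EDTA plus protease-inhibitor cocktail (1:100 final), BD P100 or BD P800 tubes, held 30 min at 4, 21 or 37 °C. Then spiked with peptide mix at 10 nM each (final). Sampled at 0, 2.5, 5 and 7.5 h and centrifuged. Plasma acetonitrile/formic acid precipitated and analysed by amide UPLC–ESI(+)–MS/MS MRM. T0-normalised ln areas fitted first-order (λ). T50/T90 reported ±SEM by error propagation, n = 4.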

[4] abbreviates: external validation, P100 tube, 4 °C.
Setting [5] is: head-to-head comparison, EDTA sampling tube at 4 °C.
Where [6] appears, read: head-to-head comparison, P100 sampling tube at 4 °C.
Setting [7] is: storage at 4 °C, n = 4, up to 1 month.
Where [8] appears, read: storage at −35 °C, n = 4, thawed once, up to 1 month.
[9] abbreviates: storage at −80 °C, n = 4, thawed once, up to 1 month.

Where “and” joins values, the source holds several entries; their conditions need not be identical. Equal values may be shown once. Read-outs that look alike come from different tables or passages of the source. Where no end group is shown, it is not given here.

As for ESRLPKIRFDFIFPRKK [Q054], in data set [1] (setting [4]), the “T50 [±SEM]” value is 1.87 [±0.17] h, the “T90 [±SEM] (time where 90% of the peptide is still present)” value is 0.28 [±0.03] h and the “decay constant (λ) [±SEM]” value was “–0.00619 [±0.00056]”.

Consider ESRVSRIILDFLFQRKK [Q055], for which, in data set [1] (setting [4]), the “T50 [±SEM]” value is 1.49 [±0.12] h, the “T90 [±SEM] (time where 90% of the peptide is still present)” value was 0.23 [±0.02] h and the “decay constant (λ) [±SEM]” value was “–0.00776 [±0.00064]”. Further, in data set [1] (setting [5]), the “T50 [±SEM]” value is 1.35 [±0.33] h, the “T90 [±SEM]” value was 0.21 [±0.05] h and the “decay constant (λ) [±SEM]” value is “–0.00856 [±0.0021]”. Besides, in data set [1] (setting [6]), the “T50 [±SEM]” value was 2.07 [±0.36] ^a h, the “T90 [±SEM]” value is 0.31 [±0.05] ^a h and the “decay constant (λ) [±SEM]” value is “–0.00559 [±0.00098]”.

As for SDLPFEH [Q164, SDLPFEH], the “original content still present / detected in plasma” value in data set [2] is given as “more than 95%”. In addition, the “T90 in days (±SEM) in P100 plasma” value in data set [2] (setting [7]) was 0.95 (±0.23) days; in data set [2] (setting [8]), 33.8 (±45.91) days; in data set [2] (setting [9]), 96.3 (±136.01) days.

For SGSLSTFFRLFNRSFTQALGK [Q176], the “original content still present / detected in plasma” value in data set [2] was “more than 95%”. Moreover, the “T90 in days (±SEM) in P100 plasma” value is 0.48 (±0.02) days in data set [2] (setting [7]), 16.4 (±6.98) days in data set [2] (setting [8]) and 46.4 (±64.18) days in data set [2] (setting [9]).

As to SIFTLVA [Q184, SIFTLVA], the “degradation of the peptide in whole blood” value in data set [3] is given as “no degradation”. Besides, the “original content still present / detected in plasma” value in data set [2] is reported as ~25%. Besides, the “T90 in days (±SEM) in P100 plasma” value is 2.24 (±0.20) days in data set [2] (setting [7]); 2.56 (±0.21) days in data set [2] (setting [8]); 2.6 days and 2.61 (±0.23) days in data set [2] (setting [9]).

As for SNLVECVFSLFKKCN [Q076], the “T90 in days (±SEM) in P100 plasma” value in data set [2] (setting [7]) is listed as 1.24 (±0.03) days; in data set [2] (setting [8]), 20.4 (±13.67) days; in data set [2] (setting [9]), 13.2 (±4.80) days.

These data come from article PMC7346264 (ACS Omega, 2020).
